Experiments:
Mus musculus = test: Maximally tolerated dose (MTD) in tumor bearing mice on a daily times 5 ip regimen.; format: functional, organism-based
In short: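 B6D2F1 mice inoculated ip with 10^6 P388 leukemia cells, randomized into groups of six after the inoculum was checked sterile in thioglycolate broth. Dosing ip on days 1-5, starting 24 h after inoculation. Vehicle was DMA, ethanol and Cremophor (10% final), diluted with saline for lower doses and prepared just before injection. Mortality monitored daily up to 45 days.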

P388 [1] = test: Antitumor activity expressed as increase in median life span (ILS) measured in mice inoculated (ip) with P388 leukemia cells; format: functional, organism-based; conditions: Mus musculus
In short: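 Mice B6D2F1, inoculated ip with 10^6 P388 leukemia cells. After 24 h, with the inoculum confirmed free of bacteria by thioglycolate broth, mice were randomized into groups of six. Dosing was ip on days 1-5. The vehicle held DMA, ethanol and Cremophor at 10% final, with dilutions in saline. Mice were monitored daily for 45 days. ILS is the % increase in MST over untreated controls. The value reported is the maximum ILS from dose-response studies bracketing the maximally tolerated dose.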

P388 [2] = test: Ratio of in vitro cytotoxic potency in P388 / B16 cell lines; format: functional, cell-based; conditions: Mus musculus
In short: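 Ratio of IC50 in the P388 colony-forming assay (0.17% agarose) to IC50 in the B16 clonogenic assay. Both assays used a 2 h drug exposure and counted colonies against controls.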

B16 = test: Concentration that reduces the number of colonies formed by 50% in a clonogenic assay with B16 mouse melanoma cells.; format: functional, cell-based
In short: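 B16 melanoma F10 monolayers were grown in MEM with 10% calf serum. Cells were plated at 5000/plate and attached overnight. They were exposed to compound for 2 h, diluted from a 2 mM ethanol stock into MEM, then washed with PBS. Colonies of more than 50 cells were grown for 5 days at 37 °C and stained with crystal violet, in triplicate. IC50 is the 50% reduction in colonies versus controls.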

P388 [3] = test: Concentration that reduces the number of colonies formed by 50% in a clonogenic assay with P388 leukemia cells.; format: functional, cell-based, Mus musculus
In short: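 P388 cells were kept in suspension culture. Colony-forming assay was run in 0.17% agarose, with colony formation and IC50 (50% reduction in colonies versus controls) measured as in the B16 assay. That assay used a 2 h exposure and 5 days of colony growth.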

IC50 (B16) [µM] | IC50 (P388 [3]) [µM] | Substance | MTD (Mus musculus) [µM/kg] | ILSmax (P388 [1]) [%] | Ratio (P388 [2])
– | – | GOLD SODIUM THIOMALATE [listing 1 of 2 here] | 300 | 24 | 1.67
60 | 100 | GOLD SODIUM THIOMALATE [listing 2 of 2 here] | – | – | –

Reference: ChEMBL document CHEMBL1123395, “Correlation of the in vitro cytotoxic and in vivo antitumor activities of gold(I) coordination complexes” (J Med Chem, 1986)
